Values belong to the compound of their own block, whether it stands above or below them. Active and inactive are the calls of the source. The rule behind the calls is not given here.
Key:
[1] = target: Cannabinoid receptor 2 (Homo sapiens) (UniProt P34972); assay: Agonist activity at human recombinant cannabinoid CB2 receptor expressed in CHO cells at 10 uM by [35S]GTPgammaS binding assay; format: functional, cell-based
Procedure, shortened: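 Single-point screen for G-protein activation at hCB2 with [35S]GTPγS binding, ligand at 10 µM. Response given relative to the 10 nM HU-210 agonist response, in percent. Mean SEM of at least three experiments, each done in duplicate.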

[2] = target: Cannabinoid receptor 2 (Homo sapiens) (UniProt P34972); assay: Agonist activity at human recombinant cannabinoid CB2 receptor expressed in CHO cells by [35S]GTPgammaS binding assay relative to HU-210; format: functional, cell-based
Procedure, shortened: (§1)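 hCB2 [35S]GTPγS binding concentration–response curves, run only for ligands giving over 50% relative activity at 10 µM. logEC50 and Emax come from nonlinear regression fitted to a sigmoidal concentration–response equation. Emax is given as percent of the 10 nM HU-210 response. Mean SEM of at least three experiments in duplicate.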

[3] = target: Cannabinoid receptor 2 (Homo sapiens) (UniProt P34972); assay: Agonist activity at human recombinant cannabinoid CB2 receptor expressed in CHO cells by [35S]GTPgammaS binding assay; format: functional, cell-based; procedure, shortened: as §1
[4] = target: Cannabinoid receptor 1 (Rattus norvegicus) (UniProt P20272); assay: Antagonist activity at rat cannabinoid CB1 receptor in Wistar rat cerebellar membranes at 10 uM by [35S]GTPgammaS binding assay; format: functional, cell membranes; details: Cerebellum, Membrane
Sequence of Cannabinoid receptor 1 (Rattus norvegicus) (P20272 whole entry): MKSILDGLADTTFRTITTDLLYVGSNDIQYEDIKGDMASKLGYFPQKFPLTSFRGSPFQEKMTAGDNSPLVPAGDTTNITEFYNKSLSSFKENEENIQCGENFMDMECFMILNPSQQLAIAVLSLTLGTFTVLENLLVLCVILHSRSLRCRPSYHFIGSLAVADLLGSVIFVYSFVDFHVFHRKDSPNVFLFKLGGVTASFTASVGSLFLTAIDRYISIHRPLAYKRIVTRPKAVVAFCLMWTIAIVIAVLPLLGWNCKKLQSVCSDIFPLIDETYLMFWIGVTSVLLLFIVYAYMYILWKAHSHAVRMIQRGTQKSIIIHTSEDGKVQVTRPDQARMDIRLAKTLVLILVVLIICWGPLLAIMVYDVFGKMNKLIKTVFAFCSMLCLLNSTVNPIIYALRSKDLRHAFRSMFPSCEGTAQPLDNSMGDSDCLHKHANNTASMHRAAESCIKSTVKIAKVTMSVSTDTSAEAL
Procedure, shortened: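 Uses non-recombinant rat cerebellar membrane fractions as the CB1 source, with [35S]GTPγS binding. Ligand screened at 10 µM for its ability to antagonize the agonist response to 10 nM HU-210.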

[5] = target: Cannabinoid receptor 1 (Rattus norvegicus) (UniProt P20272); assay: Antagonist activity at rat cannabinoid CB1 receptor in Wistar rat cerebellar membranes by [35S]GTPgammaS binding assay; format: functional, cell membranes; details: Cerebellum, Membrane
Procedure, shortened: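 Non-recombinant rat cerebellar membrane fractions, [35S]GTPγS binding. Compounds screened at a single concentration for their ability to antagonise the response to 10 nM HU-210 agonist.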

Sequence of Cannabinoid receptor 2 (Homo sapiens) (P34972 whole entry): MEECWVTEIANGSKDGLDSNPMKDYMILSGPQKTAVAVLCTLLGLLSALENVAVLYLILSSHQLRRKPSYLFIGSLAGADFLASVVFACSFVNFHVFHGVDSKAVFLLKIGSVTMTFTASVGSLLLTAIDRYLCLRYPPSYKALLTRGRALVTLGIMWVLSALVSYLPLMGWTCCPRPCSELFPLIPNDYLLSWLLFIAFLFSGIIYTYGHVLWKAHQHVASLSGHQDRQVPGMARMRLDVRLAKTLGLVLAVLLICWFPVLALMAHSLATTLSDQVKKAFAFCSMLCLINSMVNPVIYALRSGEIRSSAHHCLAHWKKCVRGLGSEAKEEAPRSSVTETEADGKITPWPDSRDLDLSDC

Compound: c1ccc2nc(NC3CCCCC3)ccc2c1
- Activity [1]: 57%
- Emax [2]: 88%
- pEC50 [3]: 5.2
- Activity [4]: inactive

Compound: COc1cccc(Nc2ccc3ccccc3n2)c1
- Activity [1]: 50%
- Emax [2]: 61%
- pEC50 [3]: 5.6
- Activity [4]: inactive

Compound: O=C(NC1CCCCC1)c1cnc(Nc2cccc(C(F)(F)F)c2)c2ccccc12
- Activity [1]: 54%
- Emax [2]: 73%
- pEC50 [3]: 5.7
- Activity [4]: inactive

Compound: O=C(NCC1CCCCC1)c1cnc(Nc2cccc(C(F)(F)F)c2)c2ccccc12
- Activity [1]: 58%
- Emax [2]: 67%
- pEC50 [3]: 5.8
- Activity [4]: inactive

Compound: c1ccc(Nc2ccnc3ccccc23)cc1
- Activity [1]: 9%
- Activity [4]: inactive

Compound: Clc1ccc(Nc2ccc3ccccc3n2)cc1
- Activity [1]: 75%
- Emax [2]: 80%
- pEC50 [3]: 5.7
- Activity [4]: inactive

Compound: FC(F)(F)c1cccc(Nc2ncc3ccccc3n2)c1
- Activity [1]: 53%
- Emax [2]: 67%
- pEC50 [3]: 5.5
- Activity [4]: inactive

Compound: Clc1ccccc1Nc1ccc2ccccc2n1
- Activity [1]: 56%
- Emax [2]: 91%
- pEC50 [3]: 5.2
- Activity [4]: inactive

Compound: O=C(NCc1ccccc1)c1cnc(Nc2cccc(C(F)(F)F)c2)c2ccccc12
- Activity [1]: 21%
- Activity [4]: inactive

Compound: COC(=O)c1cc2ccccc2c(Nc2cccc(C(F)(F)F)c2)n1
- Activity [1]: 4%
- Activity [4]: inactive

Compound: FC(F)(F)c1cccc(Nc2ccc3ccccc3n2)c1
- Activity [1]: 64%
- Emax [2]: 65%
- pEC50 [3]: 5.9
- Activity [4]: inactive

Compound: COc1ccccc1Nc1ccc2ccccc2n1
- Activity [1]: 69%
- Emax [2]: 102%
- pEC50 [3]: 5.3
- Activity [4]: inactive

Compound: O=C(NCc1ccccc1)c1cc2ccccc2c(Nc2cccc(C(F)(F)F)c2)n1
- Activity [1]: 0%
- Activity [4]: inactive

Compound: c1ccc(Nc2cnc3ccccc3n2)cc1
- Activity [1]: 30%
- Activity [4]: inactive

Compound: O=C(c1cnc(Nc2cccc(C(F)(F)F)c2)c2ccccc12)N1CCOCC1
- Activity [1]: 76%
- Emax [2]: 75%
- pEC50 [3]: 7.8
- logEC50 [5]: 5

Compound: c1ccc(Oc2nccc3ccccc23)cc1
- Activity [1]: 31%
- Activity [4]: inactive

Compound: c1ccc(Nc2ncnc3ccccc23)cc1
- Activity [1]: 10%
- Activity [4]: inactive

Compound: FC(F)(F)c1cccc(Nc2nccc3ccccc23)c1
- Activity [1]: 102%
- Emax [2]: 124%
- pEC50 [3]: 5.8
- Activity [4]: inactive

Compound: FC(F)(F)c1cccc(Nc2ncnc3ccccc23)c1
- Activity [1]: 68%
- Emax [2]: 79%
- pEC50 [3]: 5.6
- Activity [4]: inactive

Compound: c1ccc(Sc2nccc3ccccc23)cc1
- Activity [1]: 33%
- Activity [4]: inactive

Compound: Clc1cccc(Nc2ccc3ccccc3n2)c1
- Activity [1]: 58%
- Emax [2]: 70%
- pEC50 [3]: 5.6
- Activity [4]: inactive

Compound: c1ccc(Cc2ccccc2Nc2ccc3ccccc3n2)cc1
- Activity [1]: 18%
- Activity [4]: inactive

Compound: COc1ccccc1NC(=O)c1cnc(Nc2cccc(C(F)(F)F)c2)c2ccccc12
- Activity [1]: 1%
- Activity [4]: inactive

Compound: COc1ccc(Nc2ccc3ccccc3n2)cc1
- Activity [1]: 49%
- Emax [2]: 51%
- pEC50 [3]: 5.7
- Activity [4]: inactive

Compound: c1ccc(Sc2ccc3ccccc3n2)cc1
- Activity [1]: 47%
- Emax [2]: 61%
- pEC50 [3]: 5.4
- Activity [4]: inactive

Compound: FC(F)(F)c1ccccc1Nc1nccc2ccccc12
- Activity [1]: 43%
- Activity [4]: inactive

Compound: O=C(NCC1CCCCC1)c1cc2ccccc2c(Nc2cccc(C(F)(F)F)c2)n1
- Activity [1]: -2%
- Activity [4]: inactive

Compound: FC(F)(F)c1cccc(Nc2cnc3ccccc3n2)c1
- Activity [1]: 52%
- Emax [2]: 69%
- pEC50 [3]: 5.4
- Activity [4]: inactive

Compound: c1ccc(Nc2nccc3ccccc23)cc1
- Activity [1]: 7%
- Activity [4]: inactive

Compound: FC(F)(F)c1ccc(Nc2nccc3ccccc23)cc1
- Activity [1]: 25%
- Activity [4]: inactive

Compound: FC(F)(F)c1ccccc1Nc1ccc2ccccc2n1
- Activity [1]: 63%
- Emax [2]: 103%
- pEC50 [3]: 5.2
- Activity [4]: inactive

Compound: Brc1cccc(Nc2ccc3ccccc3n2)c1
- Activity [1]: 64%
- Emax [2]: 69%
- pEC50 [3]: 5.7
- Activity [4]: inactive

Compound: FC(F)(F)c1cccc(Nc2ccnc3ccccc23)c1
- Activity [1]: 50%
- Emax [2]: 58%
- pEC50 [3]: 5.5
- Activity [4]: inactive

The next lines start with the values.

- Activity [1]: 22%
- Activity [4]: inactive
Compound: c1ccc2nc(NC3CCCC3)ccc2c1

- Activity [1]: 25%
- Activity [4]: inactive
Compound: N#Cc1cccc(Nc2ccc3ccccc3n2)c1

- Activity [1]: 39%
- Activity [4]: inactive
Compound: c1ccc(Nc2ccc3ccccc3n2)cc1

- Activity [1]: 20%
- Activity [4]: inactive
Compound: OCCc1ccc(Nc2ccc3ccccc3n2)cc1

- Activity [1]: 10%
- Activity [4]: inactive
Compound: CCCCCCNc1ccc2ccccc2n1

- Activity [1]: 13%
- Activity [4]: inactive
Compound: O=C(NC1CCCCC1)c1cc2ccccc2c(Nc2cccc(C(F)(F)F)c2)n1

- Activity [1]: 33%
- Activity [4]: inactive
Compound: COc1cc(C(F)(F)F)ccc1Nc1ccc2ccccc2n1

- Activity [1]: 7%
- Activity [4]: inactive
Compound: c1ccc2nc(N3CCOCC3)ccc2c1

- Activity [1]: 13%
- Activity [4]: inactive
Compound: c1ccc(Sc2cnc3ccccc3c2)cc1

- Activity [1]: 8%
- Activity [4]: inactive
Compound: Oc1ccc(Nc2ccc3ccccc3n2)cc1

- Activity [1]: 20%
- Activity [4]: inactive
Compound: c1ccc(CNc2ccc3ccccc3n2)cc1

- Activity [1]: 3%
- Activity [4]: inactive
Compound: CCOC(=O)c1ccc(Nc2ccc3ccccc3n2)cc1

- Activity [1]: 20%
- Activity [4]: inactive
Compound: CN(C)c1ccc(Nc2ccc3ccccc3n2)cc1

- Activity [1]: 38%
- Activity [4]: inactive
Compound: c1ccc(Nc2ncc3ccccc3n2)cc1

- Activity [1]: 44%
- Activity [4]: inactive
Compound: c1ccc2nc(NCC3CCCCC3)ccc2c1

- Activity [1]: 48%
- Activity [4]: inactive
Compound: FC(F)(F)c1ccc(Nc2ccc3ccccc3n2)cc1

- Activity [1]: 17%
- Activity [4]: inactive
Compound: c1ccc(Oc2cnc3ccccc3c2)cc1

- Activity [1]: 10%
- Activity [4]: inactive
Compound: c1ccc2nc(N3CCCCC3)ccc2c1

Reference: ChEMBL document CHEMBL1641511, “Microwave-assisted synthesis of quinoline, isoquinoline, quinoxaline and quinazoline derivatives as CB2 receptor agonists” (Bioorg Med Chem, 2011)
